From ChEMBL document CHEMBL2157922, “Synthesis and antifungal activity of diverse C-2 pyridinyl and pyridinylvinyl substituted quinolines” (2012)

Experiments:
Candida albicans [1] = experiment: Antifungal activity against Candida albicans ATCC 10231 after 48 hrs by broth microdilution technique; assay type: functional; conditions: ATCC 10231, 48 h
Procedure, shortened: (§1)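 Yeasts were tested by CLSI broth microdilution in RPMI-1640 buffered to pH 7.0 with MOPS, with compound from 250 down to 0.98 in DMSO stocks. Trays were held at 30 °C in a moist, dark chamber. MIC100, the lowest concentration giving total visual inhibition against the growth control, was read by eye at 48 h.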

Saccharomyces cerevisiae = experiment: Antifungal activity against Saccharomyces cerevisiae ATCC 9763 after 48 hrs by broth microdilution technique; assay type: functional; conditions: ATCC 9763, 48 h; procedure, shortened: as §1
Cryptococcus neoformans [2] = experiment: Antifungal activity against Cryptococcus neoformans ATCC 32264 after 48 hrs by broth microdilution technique; assay type: functional; conditions: ATCC 32264, 48 h; procedure, shortened: as §1
Aspergillus fumigatus = experiment: Antifungal activity against Aspergillus fumigatus ATCC 26934 after 48 hrs by broth microdilution technique; assay type: functional; conditions: ATCC 26934, 48 h
Procedure, shortened: (§2)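 Moulds and dermatophytes were run by CLSI broth microdilution in MOPS-buffered RPMI-1640 at pH 7.0. Aspergillus was incubated at 30 °C and dermatophytes at 28–30 °C, in a moist, dark chamber. MIC100, the lowest concentration with no visible growth, was read visually at a time set by growth of the control fungus.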

Aspergillus flavus = experiment: Antifungal activity against Aspergillus flavus ATCC 9170 after 48 hrs by broth microdilution technique; assay type: functional; conditions: ATCC 9170, 48 h; procedure, shortened: as §2
Aspergillus niger = experiment: Antifungal activity against Aspergillus niger ATCC 9029 after 48 hrs by broth microdilution technique; assay type: functional; conditions: ATCC 9029, 48 h; procedure, shortened: as §2
Nannizzia gypsea = experiment: Antifungal activity against Microsporum gypseum CCC 115 after 48 hrs by broth microdilution technique; assay type: functional; conditions: CCC 115, 48 h; procedure, shortened: as §2
Trichophyton rubrum = experiment: Antifungal activity against Trichophyton rubrum CCC 113 after 48 hrs by broth microdilution technique; assay type: functional; conditions: CCC 113, 48 h
[3] = system: Trichophyton mentagrophytes; experiment: Antifungal activity against Trichophyton mentagrophytes ATCC 9972 after 48 hrs by broth microdilution technique; assay type: functional; conditions: ATCC 9972, 48 h; procedure, shortened: as §2
Candida albicans [4] = experiment: Antifungal activity against Candida albicans CCC 125 after 48 hrs by broth microdilution technique; assay type: functional; conditions: CCC 125, 48 h
Candida albicans [5] = experiment: Antifungal activity against Candida albicans CCC 126 after 48 hrs by broth microdilution technique; assay type: functional; conditions: CCC 126, 48 h
Candida albicans [6] = experiment: Antifungal activity against Candida albicans CCC 127 after 48 hrs by broth microdilution technique; assay type: functional; conditions: CCC 127, 48 h
Candida albicans [7] = experiment: Antifungal activity against Candida albicans CCC 128 after 48 hrs by broth microdilution technique; assay type: functional; conditions: CCC 128, 48 h
Candida albicans [8] = experiment: Antifungal activity against Candida albicans CCC 129 after 48 hrs by broth microdilution technique; assay type: functional; conditions: CCC 129, 48 h
Candida albicans [9] = experiment: Antifungal activity against Candida albicans CCC 130 after 48 hrs by broth microdilution technique; assay type: functional; conditions: CCC 130, 48 h
Nakaseomyces glabratus = experiment: Antifungal activity against Candida glabrata CCC 115 after 48 hrs by broth microdilution technique; assay type: functional; conditions: CCC 115, 48 h
Candida parapsilosis = experiment: Antifungal activity against Candida parapsilosis CCC 124 after 48 hrs by broth microdilution technique; assay type: functional; conditions: Lodderomyces parapsilosis, CCC 124, 48 h
Pichia kudriavzevii = experiment: Antifungal activity against Candida krusei CCC 117 after 48 hrs by broth microdilution technique; assay type: functional; conditions: CCC 117, 48 h
Candida tropicalis = experiment: Antifungal activity against Candida tropicalis CCC 131 after 48 hrs by broth microdilution technique; assay type: functional; conditions: CCC 131, 48 h
Cryptococcus neoformans [10] = experiment: Antifungal activity against Cryptococcus neoformans IM 983040 after 48 hrs by broth microdilution technique; assay type: functional; conditions: IM 983040, 48 h
Procedure, shortened: (§3)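 C. neoformans was tested by 96-well RPMI-1640 microdilution, with DMSO-matched growth and sterility control wells. Plates were incubated 48 h at 30 °C in a moist, dark chamber and read at OD405. % inhibition = 100 − (CTW − SCW)/(GCW − SCW), in duplicate. For the clinical isolates, MIC80 and MIC50 are the lowest concentrations giving 80% and 50% inhibition.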

Cryptococcus neoformans [11] = experiment: Antifungal activity against Cryptococcus neoformans IM 972724 after 48 hrs by broth microdilution technique; assay type: functional; conditions: IM 972724, 48 h; procedure, shortened: as §3
Cryptococcus neoformans [12] = experiment: Antifungal activity against Cryptococcus neoformans IM 042074 after 48 hrs by broth microdilution technique; assay type: functional; conditions: IM 042074, 48 h; procedure, shortened: as §3
Cryptococcus neoformans [13] = experiment: Antifungal activity against Cryptococcus neoformans IM 983036 after 48 hrs by broth microdilution technique; assay type: functional; conditions: IM 983036, 48 h; procedure, shortened: as §3
Cryptococcus neoformans [14] = experiment: Antifungal activity against Cryptococcus neoformans IM 00319 after 48 hrs by broth microdilution technique; assay type: functional; conditions: IM 00319, 48 h; procedure, shortened: as §3
Cryptococcus neoformans [15] = experiment: Antifungal activity against Cryptococcus neoformans IM 972751 after 48 hrs by broth microdilution technique; assay type: functional; conditions: IM 972751, 48 h; procedure, shortened: as §3
Candida albicans [16] = experiment: Antifungal activity against Candida albicans ATCC 10231 at 31.2 ug/ml after 24 hrs; assay type: functional; conditions: ATCC 10231, 24 h
Procedure, shortened: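 C. albicans was grown in 96-well RPMI-1640 broth microdilution with compound wells diluted from DMSO stocks. Growth wells with matched DMSO and sterility wells were included. After 24 h at 30 °C in a moist, dark chamber, OD405 was read. % inhibition = 100 − (CTW − SCW)/(GCW − SCW) OD, done in duplicate.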

Candida albicans [17] = experiment: Antifungal activity against Candida albicans CCC 130 after 24 hrs by broth microdilution technique; conditions: CCC 130, 24 h

Clc1ccc2nc(/C=C/c3ccncc3)ccc2c1
15.6 µg/mL: MIC50 (Candida albicans [1]) | MIC50 (Cryptococcus neoformans [2]) | MIC50 (Cryptococcus neoformans [10]) | MIC50 (Cryptococcus neoformans [12]) | MIC50 (Cryptococcus neoformans [15])
80%: inhibition at 31.2 µg/mL (Candida albicans [16])
250 µg/mL: MFC (Cryptococcus neoformans [2]) | MIC (Aspergillus fumigatus) | MIC (Aspergillus flavus) | MIC (Aspergillus niger)
7.8 µg/mL: MIC50 (Cryptococcus neoformans [13])
125 µg/mL: MIC (Candida albicans [1]) | MIC (Saccharomyces cerevisiae) | MIC (Cryptococcus neoformans [2]) | MFC (Nannizzia gypsea) | MFC (Trichophyton rubrum) | MFC [3] | MIC80 (Candida albicans [4]) | MIC80 (Candida albicans [7]) | MIC80 (Candida tropicalis)
62.5 µg/mL: MIC80 (Candida albicans [5]) | MIC80 (Candida albicans [6]) | MIC50 (Candida albicans [7]) | MIC80 (Candida albicans [8]) | MIC80 (Candida albicans [9]) | MIC80 (Cryptococcus neoformans [10]) | MIC80 (Cryptococcus neoformans [11]) | MIC80 (Cryptococcus neoformans [12]) | MIC80 (Cryptococcus neoformans [13]) | MIC80 (Cryptococcus neoformans [14])
62 µg/mL: MIC (Nannizzia gypsea) | MIC (Trichophyton rubrum) | MIC [3]
> 250 µg/mL: MFC (Candida albicans [1]) | MFC (Saccharomyces cerevisiae) | MFC (Aspergillus fumigatus) | MFC (Aspergillus flavus) | MFC (Aspergillus niger) | MIC50 (Nakaseomyces glabratus) | MIC80 (Nakaseomyces glabratus) | MIC50 (Candida parapsilosis) | MIC80 (Candida parapsilosis) | MIC50 (Pichia kudriavzevii) | MIC80 (Pichia kudriavzevii)
31.2 µg/mL: MIC80 (Candida albicans [1]) | MIC80 (Cryptococcus neoformans [2]) | MIC50 (Candida albicans [4]) | MIC50 (Candida albicans [5]) | MIC50 (Candida albicans [6]) | MIC50 (Candida albicans [8]) | MIC50 (Candida tropicalis) | MIC50 (Cryptococcus neoformans [11]) | MIC50 (Cryptococcus neoformans [14]) | MIC80 (Cryptococcus neoformans [15]) | MIC50 (Candida albicans [17])

C[C@@H]1[C@H](O)[C@@H](C)/C=C/C=C/C=C/C=C/C=C/C=C/C=C/[C@H](O[C@@H]2O[C@H](C)[C@@H](O)[C@H](N)[C@@H]2O)C[C@@H]2O[C@](O)(C[C@@H](O)C[C@@H](O)[C@H](O)CC[C@@H](O)C[C@@H](O)CC(=O)O[C@H]1C)C[C@H](O)[C@H]2C(=O)O [AMPHOTERICIN B]
0.12 µg/mL: MIC (Nannizzia gypsea)
1 µg/mL: MIC80 (Candida albicans [1])
0.98 µg/mL: MIC (Candida albicans [1])
0.13 µg/mL: MIC80 (Cryptococcus neoformans [10]) | MIC80 (Cryptococcus neoformans [13])
1.56 µg/mL: MIC80 (Candida albicans [5]) | MIC80 (Candida albicans [7])
0.06 µg/mL: MIC (Trichophyton rubrum) | MIC [3] | MIC80 (Cryptococcus neoformans [11])
0.25 µg/mL: MIC (Cryptococcus neoformans [2]) | MIC80 (Cryptococcus neoformans [2]) | MIC80 (Cryptococcus neoformans [12]) | MIC80 (Cryptococcus neoformans [14]) | MIC80 (Cryptococcus neoformans [15])
0.49 µg/mL: MIC (Saccharomyces cerevisiae) | MIC (Aspergillus fumigatus) | MIC (Aspergillus flavus) | MIC (Aspergillus niger)
0.78 µg/mL: MIC80 (Candida albicans [4]) | MIC80 (Candida albicans [6]) | MIC80 (Candida albicans [8]) | MIC80 (Candida parapsilosis)
0.39 µg/mL: MIC80 (Nakaseomyces glabratus) | MIC80 (Pichia kudriavzevii)
0.5 µg/mL: MIC80 (Candida albicans [9]) | MIC80 (Candida tropicalis)

Fc1ccc2nc(-c3cccnc3)ccc2c1
> 250 µg/mL: MIC (Candida albicans [1]) | MIC (Saccharomyces cerevisiae) | MFC (Aspergillus niger)
125 µg/mL: MIC (Aspergillus fumigatus) | MIC (Aspergillus flavus)
62 µg/mL: MIC (Cryptococcus neoformans [2]) | MFC (Nannizzia gypsea) | MIC (Nannizzia gypsea) | MFC (Trichophyton rubrum) | MIC (Trichophyton rubrum) | MFC [3] | MIC [3]
250 µg/mL: MFC (Cryptococcus neoformans [2]) | MFC (Aspergillus fumigatus) | MFC (Aspergillus flavus) | MIC (Aspergillus niger)

CC(=O)N1CCN(c2ccc(OCC3COC(Cn4ccnc4)(c4ccc(Cl)cc4Cl)O3)cc2)CC1 (centres undefined) [KETOCONAZOLE]
0.06 µg/mL: MIC (Nannizzia gypsea)
0.03 µg/mL: MIC (Trichophyton rubrum) | MIC [3]
0.49 µg/mL: MIC (Candida albicans [1]) | MIC (Saccharomyces cerevisiae) | MIC (Aspergillus fumigatus)
0.25 µg/mL: MIC (Cryptococcus neoformans [2]) | MIC (Aspergillus niger)
0.12 µg/mL: MIC (Aspergillus flavus)

Clc1cccc2ccc(-c3ccncc3)nc12
250 µg/mL: MFC (Cryptococcus neoformans [2])
62 µg/mL: MFC (Nannizzia gypsea) | MFC (Trichophyton rubrum) | MIC [3]
31 µg/mL: MIC (Nannizzia gypsea) | MIC (Trichophyton rubrum)
> 250 µg/mL: MIC (Candida albicans [1]) | MIC (Saccharomyces cerevisiae) | MIC (Aspergillus fumigatus) | MIC (Aspergillus flavus) | MIC (Aspergillus niger)
125 µg/mL: MIC (Cryptococcus neoformans [2]) | MFC [3]

Clc1ccc2nc(/C=C/c3cccnc3)ccc2c1
250 µg/mL: MIC (Aspergillus fumigatus) | MIC (Aspergillus flavus) | MIC (Nannizzia gypsea) | MIC (Trichophyton rubrum) | MIC [3]
> 250 µg/mL: MIC (Candida albicans [1]) | MIC (Saccharomyces cerevisiae) | MIC (Cryptococcus neoformans [2]) | MFC (Aspergillus fumigatus) | MFC (Aspergillus flavus) | MIC (Aspergillus niger) | MFC (Nannizzia gypsea) | MFC (Trichophyton rubrum) | MFC [3]
